Screening results as filed in PubChem.
TAAR1 antagonist = human TAAR1 antagonism; inhibition, % at 3 µM; CHO RD-HGA16 TAAR1, Fluo-8 calcium fluorescence, antagonist; AID 624466; 360,000 tested, 1.5% active; Q96RJ0;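 active means inhibition above a per-plate cutoff, the mean inhibition of test compounds on that plate plus 3 SD, cut at about 49% in these data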
Target sequence (Q96RJ0 whole entry, looked up): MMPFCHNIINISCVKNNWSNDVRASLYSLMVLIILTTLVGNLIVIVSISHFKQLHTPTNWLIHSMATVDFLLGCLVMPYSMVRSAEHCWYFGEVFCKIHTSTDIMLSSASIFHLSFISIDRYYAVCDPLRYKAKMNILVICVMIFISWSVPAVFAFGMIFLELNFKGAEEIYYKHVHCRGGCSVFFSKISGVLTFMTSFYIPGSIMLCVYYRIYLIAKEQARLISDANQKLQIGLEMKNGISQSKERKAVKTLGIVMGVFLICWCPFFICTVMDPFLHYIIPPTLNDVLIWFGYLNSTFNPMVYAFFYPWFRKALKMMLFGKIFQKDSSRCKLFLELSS
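Test system – hTAAR1-expressing CHO RD-HGA16 cells, Gα16-coupled · Also added – β-PEA at EC80 concentration, post-compound challenge · Compound – 3 µM, single point · Incubation – dye loading 75 min at 37 °C, then 30 min room temperature · Measured by – Fluo-8 intracellular calcium dye fluorescence, real-time kinetic reads · Benchmarks – vehicle and agonist controls · Replicates – singlicate, one well per test compound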
OX1R antag-1 = OX1R (human) antagonism; O43613; OX1R-expressing cells, FRET antagonist read-out; inhibition, % at 6.6 µM; 330,000 tested, 1.8% active; AID 485270; in the data active means inhibition mostly above about 38%, no sharp cut-off; inactive means mostly below about 40%
GalR3 antag = human GalR3 antagonism. O60755. HEK293 GalR3-CNG cAMP membrane potential fluorescence; galR3 body fused to GalR1 C-terminus. inhibition, % at 3 µM. 360,000 tested, 0.44% active. AID 651719;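 active means inhibition above the screen-wide average plus 3 SD, cut at about 13% in these data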;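 further: forskolin and galanin both at EC90 stimulate the cells; cAMP rise reported by CNG channel membrane potential dye signal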
Target sequence (O60755 1-299 limits assumed): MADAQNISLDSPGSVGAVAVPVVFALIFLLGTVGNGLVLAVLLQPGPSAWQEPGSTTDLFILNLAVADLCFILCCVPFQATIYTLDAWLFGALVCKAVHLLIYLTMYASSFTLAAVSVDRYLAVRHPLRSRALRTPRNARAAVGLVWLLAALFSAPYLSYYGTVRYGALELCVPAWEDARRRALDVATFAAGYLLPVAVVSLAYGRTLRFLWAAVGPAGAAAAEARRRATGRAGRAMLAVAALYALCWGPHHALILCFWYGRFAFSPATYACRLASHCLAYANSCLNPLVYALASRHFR
OX1R antag-2 = blocks the human orexin 1 receptor. O43613. CHO/OX1R cells, Fluo-8 calcium fluorescence, orexin A. inhibition, % at 5 µM. 330,000 tested, 0.43% active. AID 434989;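 active means inhibition above its plate's threshold, mean inhibition of all tested compounds on the plate plus 3 SD, cut at about 37% in these data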
TAAR1 agonist = human TAAR1 agonism. Q96RJ0. CHO RD-HGA16 TAAR1, Fluo-8 calcium fluorescence; vehicle wells 0%, saturating PEA agonist 100%. activation, % at 3 µM. 360,000 tested, 0.99% active. AID 624467;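 active means activation above the mean activation of all test compounds in the run plus 3 SD, cut at about 38% in these data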
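test system = CHO RD-HGA16 cells carrying human TAAR1 plus Gα16 | schedule = 17-24 h seeding, 75 min 37 °C dye, 30 min RT | compound dosing = 3 µM single concentration | control set = DMSO and PEA EC100 | replicates = n 1 | signal = Fluo-8 fluorescence, 5 s baseline then 140 s kinetic read | measure = percent activation vs PEA EC100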
CHO parental Ca = counter-screen: ATP calcium response change in parental CHO cells; parental CHO-K1, ATP-induced calcium, Fluo-8 fluorescence; inhibition, % at 5.6 µM; 330,000 tested, 0.63% active; AID 463079;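 active means inhibition above that plate's mean sample inhibition plus 3 SD, cut at about 26% in these data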
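material = parental CHO cells | also added = ATP as calcium-mobilizing challenge | dosing = single point at 5.6 µM | detection = intracellular calcium via Fluo-8 no-wash fluorescent dye | read-out = % inhibition | benchmarks = low control ATP plus DMSO, high control DMSO only | repeats = one well per compound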
Hits are given with their value; – = inactive; · = no result shown. An excerpt weighted towards active compounds, which were near 4.3% of everything screened.

SMILES	TAAR1 antagonist	OX1R antag-1	GalR3 antag	OX1R antag-2	TAAR1 agonist	CHO parental Ca
COc1ccccc1Cc1c(-c2ccc(Cl)cc2)nc2ccc(C)cn12	–	·	–	·	–	·
Cc1ccc(S(=O)(=O)Cc2ccc(C(=O)N3CCN(c4cc(C)ccc4C)CC3)o2)cc1	–	–	–	–	–	–
CCN(CC)c1ccc(/C=C(/C#N)c2nc3ccc(C)cc3[nH]2)c(OC(C)C)c1	73	–	–	116	41	68
COc1ccccc1C(=O)NC1CCCCN(C)C1=O (stereo not drawn)	–	·	–	·	–	·
CCc1cc(=O)oc2c(CNCc3c(F)cccc3Cl)c(O)ccc12	–	–	–	–	–	–
C[C@H](CO)N1C[C@H](C)[C@@H](CN(C)C(=O)Nc2ccc(C(F)(F)F)cc2)Oc2c(NC(=O)Nc3ccc(C(F)(F)F)cc3)cccc2C1=O	57.8	–	–	–	–	41.5
O=C(N/N=C/c1cccc(Oc2ccccc2)c1)c1cccc(O)c1	–	·	–	·	–	·
Nc1ccc(-c2nnnn2-c2ccc(N)cc2)cc1	–	–	–	–	–	27.8
CC(=O)Nc1cccc(NC(=O)CSc2ncc(-c3ccc(Cl)cc3)n2Cc2ccco2)c1	85	82	–	73	–	61
CN(c1ccc(NC(=O)CCc2cn(Cc3ccc(Br)cc3)c3ccccc23)cc1)c1ccccn1	–	·	–	·	–	·
O=C(NCCc1ccccc1F)C1C(=O)Nc2ccccc2C(=O)N1C1CCCCC1 (stereo not drawn)	–	·	–	·	–	·
Cc1ccc(NC(=O)Nc2ccc(F)cc2)cc1Cl	–	–	–	–	–	41
O=C(Cn1cnc2c(nnn2Cc2ccccc2F)c1=O)OCc1ccccc1	–	–	–	69	–	80
CS(=O)(=O)c1ccc(Cl)c(NC(=O)Cc2ccsc2)c1	–	–	–	–	–	–
COc1ccc(OC)c(N=c2ssnc2Cl)c1	–	–	–	–	–	–
O=C(Nc1cccc(-c2cn3ccccc3n2)c1)c1ccccc1	–	53	–	–	–	–
CCc1noc(C)c1C(=O)OCC(=O)Nc1nc(-c2ccc(F)c(F)c2)cs1	68.8	–	–	69.0	–	35.8
Cc1nn(-c2ccccc2)c(C)c1/C=N/NC(=O)c1cc(-c2ccc(Br)s2)[nH]n1	–	–	–	–	–	–
CCCNC1=C(N(C(C)=O)c2cccc(F)c2)C(=O)c2ccccc2C1=O	–	68	–	–	–	–
COc1ccc(NC(=O)CSc2nnc(-c3ccccc3)n2Cc2ccco2)cc1OC	–	37.9	–	–	–	–
COc1ccccc1NC(=O)CC1S/C(=N/N=C2\CCCc3ccccc32)NC1=O (stereo not drawn)	–	54	–	–	–	–
O=C(O)C(Cc1ccc(OS(=O)(=O)Cc2ccccc2)cc1)NS(=O)(=O)Cc1ccccc1 (stereo not drawn)	–	·	–	·	–	·
O=c1ccn(C2CCCCC2)c(=O)[nH]1	–	·	–	·	–	·
O=C(O)CCCNc1cc(N2CCC3(CC2)OCCO3)c2noc3c2c1C(=O)c1ccccc1-3	·	65.0	·	–	·	–
CCCCCCC(=O)N(O)C1CC(=O)N(c2ccc(F)cc2)C1=O (stereo not drawn)	–	–	–	–	–	–
SMILES	TAAR1 antagonist	OX1R antag-1	GalR3 antag	OX1R antag-2	TAAR1 agonist	CHO parental Ca
Cc1cc(/C=C2/C(=N)N3C(=NC2=O)SN=C3S(C)(=O)=O)c(C)n1-c1ccccc1F	–	47	–	–	–	–
O=C(COC(=O)c1ccc2c(c1Cl)C(=O)c1ccccc1C2=O)NC1CC1	–	60.8	–	–	–	–
COc1ccc2nc(NC(C)=O)sc2c1	–	–	–	–	–	–
Cc1cccn2c(=O)c3cc(C(=O)NCC4CCCO4)c(=N)n(CCc4ccccc4)c3nc12 (stereo not drawn)	–	51	–	–	–	–
COc1ccc(C(=O)NC(=S)NNC(=O)Cc2cccs2)cc1	–	–	–	–	–	–
Cc1ccc(C(=O)N/C(=C\c2ccco2)C(=O)N2CCOCC2)cc1C	–	–	–	–	–	–
Cc1nc2sccn2c(=O)c1S(=O)(=O)Nc1ccc(N2CCN(S(C)(=O)=O)CC2)cc1	60	–	–	–	–	–
CN(CCCC(=O)NCc1ccc2c(c1)OCO2)S(=O)(=O)c1ccc([N+](=O)[O-])cc1	–	66	–	–	–	–
COc1cc(NC(=O)CSCC(=O)Nc2cc(OC)cc(OC)c2)cc(OC)c1	·	63.1	·	–	·	–
Oc1ccc(N=Nc2ccc(Br)cc2)c(O)c1	–	–	–	–	–	–
CC1Nc2ncnc(N3CCOCC3)c2N(Cc2ccccc2)C1=O (stereo not drawn)	–	–	–	–	–	–
COC(=O)c1cnc(NC(=O)C2(C)CCN2C(=O)C(C)C)s1 (stereo not drawn)	–	·	–	·	–	·
COCC(C)n1c(SCc2nc(N)nc(Nc3ccccc3C)n2)nc2ccccc2c1=O (stereo not drawn)	–	–	–	–	–	–
CC(C)(C)c1ccc(NC(=O)Nc2ccc(F)cc2)cc1	94	–	–	64	–	62
O=C(NC(=S)Nc1ccccc1N1CCCC1)c1ccc(-c2cccc([N+](=O)[O-])c2)o1	–	–	–	–	–	–
COc1cc(-c2cc(C(=O)Nc3cc(S(=O)(=O)N4CCOCC4)ccc3O)c3ccccc3n2)cc(OC)c1OC	51	–	–	–	–	–
CSc1ccc(S(=O)(=O)NCC(=O)OC(C)C(=O)NCc2ccccc2)cc1[N+](=O)[O-] (stereo not drawn)	–	67	–	–	–	–
CCCCn1nc(C(=O)Nc2c(C)n(C)n(-c3ccccc3)c2=O)c2ccccc2c1=O	–	–	–	–	–	–
Cc1ccc(C)c(S(=O)(=O)N2CCN(C(=O)CCC(=O)NCc3ccc(Cl)cc3Cl)CC2)c1	–	·	–	·	–	·
CSc1ccc(S(=O)(=O)NCC(=O)OCC(=O)NCCc2ccccc2)cc1[N+](=O)[O-]	–	37	–	–	–	–
Cc1sc2ncn(CC(=O)NCc3ccccc3)c(=O)c2c1C	–	–	–	–	–	–
COc1ccc2c(c1)CC/C(=C\c1ccc(OC)c(Cn3nc(C)cc3C)c1)C2=O	–	–	–	–	44	–
COc1ccc(-c2cc(C(=O)N3CCN(c4ccccn4)CC3)c3ccccc3n2)cc1	53.2	–	–	–	–	–
Cc1ccc(CN=c2c([N+](=O)[O-])nn(-c3ccc(Cl)cc3)n2O)cc1	–	–	–	–	–	–
CNc1ccccc1C(C)(C)c1cc(-c2cccc(OC)c2)no1	–	–	–	–	–	41.2
COc1ccc(NC(=O)CN(c2ccccc2)S(=O)(=O)N(C)C)cc1Cl	–	–	–	–	–	–
O=C(NCc1ccccc1C(F)(F)F)c1cccc2c1C(=O)c1ccc(N3CCOCC3)cc1S2(=O)=O	55.5	–	–	–	–	–
CC(C)Nc1ncnc2ccc(Br)cc12	–	–	–	–	–	29
CC1CCC(CN2C(Nc3ccccc3)=NC[C@@H]2Cc2ccccc2)CC1 (stereo partly drawn)	–	–	–	–	44	–
CNc1ccccc1C(C)(C)c1cc(-c2cc(C)cc(C)c2)no1	–	–	–	–	–	–
